Assay [1] has as its system Calu-6. The assay can be described thus: Cytotoxicity against human Calu6 cells expressing VIPR1 in presence of 2% serum. The assay is classed as functional, cell-based. Summed up: (§1)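 Cell proliferation in H727, H1299 and Calu6 lines, chosen for high VIPR1 expression. Medium held 2% serum to limit albumin sequestration. Compounds were tested at concentrations up to 10 µM.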

In assay [2] the target is T1, Vasoactive intestinal polypeptide receptor 1 (Rattus norvegicus) (UniProt P30083).
T1 sequence (whole entry): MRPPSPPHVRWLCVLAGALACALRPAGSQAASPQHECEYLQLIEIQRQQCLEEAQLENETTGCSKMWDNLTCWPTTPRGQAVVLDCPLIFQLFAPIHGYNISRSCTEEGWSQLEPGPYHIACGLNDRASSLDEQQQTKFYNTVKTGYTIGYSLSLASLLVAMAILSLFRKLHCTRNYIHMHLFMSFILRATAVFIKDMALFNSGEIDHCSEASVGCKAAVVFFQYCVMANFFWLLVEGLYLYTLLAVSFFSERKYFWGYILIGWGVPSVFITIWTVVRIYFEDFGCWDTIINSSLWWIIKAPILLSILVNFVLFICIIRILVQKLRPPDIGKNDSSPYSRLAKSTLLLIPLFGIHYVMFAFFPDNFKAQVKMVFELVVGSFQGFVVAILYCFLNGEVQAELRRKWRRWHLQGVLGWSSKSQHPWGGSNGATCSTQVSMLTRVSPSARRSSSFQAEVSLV
Put plainly: Displacement of [125I]VIP from vasoactive intestinal peptide receptor 1 in rat RKE cell membrane after 3 hrs by TopCount assay. Format: cell membranes. The method in brief:
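Membranes from RKE-VIPR cells, 5 µg/well final, preincubated 10 min at room temperature with wheat germ agglutinin-coated PVT beads in 50 mM HEPES, 5 mM MgCl2, 1 mM CaCl2, 0.1% BSA. IC50 taken from a four-parameter logistic fit after subtracting nonspecific binding, defined with excess VIP.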
A general note: Loss of bound radioactivity is the signal in a displacement assay; it reports binding, not function.

Assay [3] addresses T2, Vasoactive intestinal polypeptide receptor 1 (Rattus norvegicus, UniProt P30083).
T2 sequence (P30083 whole entry): T1 sequence (whole entry)
Put plainly: Antagonist activity at vasoactive intestinal peptide receptor 1 in rat RKE cells assessed as inhibition of VIP-induced intracellular cAMP accumulation incubated for 15 mins prior to VIP-stimulation measured after 30 mins by HTRF assay.

Assay [4] has as its system NCI-H727. The assay can be described thus: Cytotoxicity against human NCI-H727 cells expressing VIPR1 in presence of 2% serum. Format: functional, cell-based. The method in brief: as §1
The subject of assay [5] is NCI-H1299. The assay can be described thus: Cytotoxicity against human NCI-H1299 cells expressing VIPR1 in presence of 2% serum. The assay is classed as functional, cell-based. Summed up: as §1
The subject of assay [6] is NCI-H727. Put plainly: Cytotoxicity against human NCI-H727 cells expressing VIPR1 up to 10 uM in presence of 2% serum. The assay is classed as functional, cell-based. The method in brief:
as §1

In assay [7] the test system is Calu-6. Put plainly: Cytotoxicity against human Calu6 cells expressing VIPR1 up to 10 uM in presence of 2% serum. Format: functional, cell-based. The method in brief: as §1
Assay [8] has as its system NCI-H1299. Put plainly: Cytotoxicity against human NCI-H1299 cells expressing VIPR1 up to 10 uM in presence of 2% serum. Format: functional, cell-based. The method in brief: as §1

Each structure is given as a SMILES string. Activity calls are given as the source filed them. No cut-off for these calls is given here. Bounds are passed on as bounds.

For `N#Cc1c(NC(=O)C2CCCCC2)sc2c1CCCC2`, the outcome in the assay with Calu-6 [1], in the assay with NCI-H727 [4] and with NCI-H1299 [5] was inactive. Moreover, in assay [2], the outcome was Active. Moreover, the 50% inhibitory concentration (IC50) in assay [3] came out at 470 nM.

For the compound `N#Cc1c(NC(=O)C2CC2)sc2c1CCCC2`, the result in the assay on Calu-6 [1], in the assay with NCI-H727 [4] and in the assay with NCI-H1299 [5] was inactive. Besides, in assay [2], the result was Active. Further, the IC50 in assay [3] worked out at 2700 nM.

For `N#Cc1c(NC(=O)CCc2ccccc2)sc2c1CCCC2`, the outcome in the assay on Calu-6 [1], in the assay with NCI-H727 [4] and with NCI-H1299 [5] was inactive. Besides, in assay [2], the result was Active. In assay [3], the concentration for half-maximal inhibition (IC50) stood at 290 nM.

On to `N#Cc1c(NC(=O)C2CCc3ccccc3C2)sc2c1CCCC2` (stereo not given), for which the outcome in the assay with Calu-6 [1], with NCI-H727 [4] and in the assay on NCI-H1299 [5] was inactive. For the same compound, the result in assay [2] was Active. Moreover, the concentration for half-maximal inhibition (IC50) in assay [3] was found to be 12000 nM.

`CC(C)c1cc(C(C)(C)C)cc(-c2ccccc2-c2ccccc2)c1CO`: in assay [2], the outcome was Active. Besides, the outcome in the assay on NCI-H727 [6], with Calu-6 [7] and with NCI-H1299 [8] was inactive. Further, the IC50 in assay [3] worked out at 3200 nM.

Turning to `CC(C)c1cc(C(C)(C)C)cc(-c2cccc(C#N)c2)c1CO`, the result in assay [2] was Active. The outcome in the assay with NCI-H727 [6], with Calu-6 [7] and in the assay with NCI-H1299 [8] was inactive. Further, in assay [3], the IC50 was over 50000 nM.

For the compound `Cc1ccccc1-c1cc(C(C)(C)C)cc(C(C)C)c1CO`, in assay [2], the outcome was Active. For the same compound, the outcome in the assay on NCI-H727 [6], in the assay on Calu-6 [7] and with NCI-H1299 [8] was inactive. Further, in assay [3], the IC50 is over 50000 nM.

In the case of `CC(C)c1cc(C(C)(C)C)cc(-c2ccc(Cl)cc2)c1CO`, the outcome in assay [2] was Active. For the same compound, the outcome with NCI-H727 [6], in the assay on Calu-6 [7] and in the assay on NCI-H1299 [8] was inactive. Further, the IC50 in assay [3] amounted to 290 nM.

As to `N#Cc1c(NC(=O)Cc2cc3ccccc3[nH]2)sc2c1CCCC2`, the result with Calu-6 [1], with NCI-H727 [4] and with NCI-H1299 [5] was inactive. For the same compound, in assay [2], the result was Active. Further, the IC50 in assay [3] was determined as 50000 nM.

As to `CCC(=O)Nc1sc2c(c1C#N)CCCC2`, the result with Calu-6 [1], in the assay on NCI-H727 [4] and in the assay with NCI-H1299 [5] was inactive. Moreover, in assay [2], the outcome was Active. The half-inhibitory concentration (IC50) in assay [3] is 12000 nM.

Take `N#Cc1c(NC(=O)C2Cc3ccccc3C2)sc2c1CCCC2`: the outcome in the assay on Calu-6 [1], in the assay with NCI-H727 [4] and in the assay on NCI-H1299 [5] was inactive. Further, the result in assay [2] was Active. Further, in assay [3], the IC50 stood at 17000 nM.

Regarding `CC(=O)Nc1sc2c(c1C#N)CCCC2`, the result in the assay with Calu-6 [1], in the assay on NCI-H727 [4] and in the assay on NCI-H1299 [5] was inactive. For the same compound, in assay [2], the outcome was Active. In addition, the concentration for half-maximal inhibition (IC50) in assay [3] came out at 13000 nM.

On to `CC(C)c1cc(C(C)(C)C)cc(-c2ccc3ccccc3c2)c1CO`, for which the result in assay [2] was Active. Further, the outcome in the assay with NCI-H727 [6], in the assay with Calu-6 [7] and in the assay on NCI-H1299 [8] was inactive. In addition, the IC50 in assay [3] was determined as 120 nM.

In the case of `N#Cc1c(NC(=O)C2CCC2)sc2c1CCCC2`, the outcome in the assay on Calu-6 [1], in the assay on NCI-H727 [4] and with NCI-H1299 [5] was inactive. Also, the result in assay [2] was Active. Also, the IC50 in assay [3] is 1800 nM.

As to `N#Cc1c(NC(=O)Cc2ccccc2)sc2c1CCCC2`, the result in the assay on Calu-6 [1], with NCI-H727 [4] and in the assay on NCI-H1299 [5] was inactive. Also, the outcome in assay [2] was Active. In addition, the half-maximal inhibitory concentration (IC50) in assay [3] is 1600 nM.

For the compound `CC(C)c1cc(C(C)(C)C)cc(-c2cccc(-c3ccccc3)c2)c1CO`, the outcome in assay [2] was Active. Moreover, the result in the assay on NCI-H727 [6], in the assay with Calu-6 [7] and in the assay on NCI-H1299 [8] was inactive. Further, in assay [3], the IC50 turned out to be 210 nM.

Turning to `N#Cc1c(NC(=O)Cc2cc3ccccc3s2)sc2c1CCCC2`, the outcome in the assay with Calu-6 [1], in the assay on NCI-H727 [4] and in the assay on NCI-H1299 [5] was inactive. For the same compound, in assay [2], the result was Active. In addition, the IC50 in assay [3] came to 1900 nM.

Take `CC(C)C(=O)Nc1sc2c(c1C#N)CCCC2`: the result in the assay with Calu-6 [1], in the assay with NCI-H727 [4] and with NCI-H1299 [5] was inactive. Further, the outcome in assay [2] was Active. In assay [3], the IC50 stood at 3400 nM.

Regarding `Cc1ccc(CCC(=O)Nc2sc3c(c2C#N)CCCC3)cc1`, the result with Calu-6 [1], with NCI-H727 [4] and in the assay with NCI-H1299 [5] was inactive. The result in assay [2] was Active. Also, the IC50 in assay [3] is 480 nM.

With `N#Cc1c(NC(=O)CC2Cc3ccccc3O2)sc2c1CCCC2` (stereo not given), the result in the assay with Calu-6 [1], in the assay on NCI-H727 [4] and in the assay with NCI-H1299 [5] was inactive. Also, the outcome in assay [2] was Active. Besides, the half-inhibitory concentration (IC50) in assay [3] was 3800 nM.

Consider `CSc1cccc(-c2cc(C(C)(C)C)cc(C(C)C)c2CO)c1`, for which, in assay [2], the result was Active. Moreover, the outcome in the assay on NCI-H727 [6], in the assay with Calu-6 [7] and with NCI-H1299 [8] was inactive. Moreover, the IC50 in assay [3] amounted to 170 nM.

For the compound `CC(C)c1cc(C(C)(C)C)cc(-c2ccccc2)c1CO`, the outcome in assay [2] was Active. Moreover, the outcome in the assay on NCI-H727 [6], with Calu-6 [7] and in the assay on NCI-H1299 [8] was inactive. Moreover, the IC50 in assay [3] worked out at 390 nM.

`CC(C)CC(=O)Nc1sc2c(c1C#N)CCCC2`: the result in the assay with Calu-6 [1], with NCI-H727 [4] and in the assay on NCI-H1299 [5] was inactive. Further, the result in assay [2] was Active. For the same compound, the half-inhibitory concentration (IC50) in assay [3] came to 1900 nM.

Regarding `Cc1cccc(-c2cc(C(C)(C)C)cc(C(C)C)c2CO)c1`, in assay [2], the outcome was Active. In addition, the result in the assay with NCI-H727 [6], in the assay on Calu-6 [7] and in the assay with NCI-H1299 [8] was inactive. Further, in assay [3], the IC50 was 240 nM.

`COc1cccc(CCC(=O)Nc2sc3c(c2C#N)CCCC3)c1`: the outcome in the assay with Calu-6 [1], in the assay with NCI-H727 [4] and in the assay with NCI-H1299 [5] was inactive. Further, in assay [2], the outcome was Active. Further, in assay [3], the IC50 worked out at 610 nM.

Regarding `N#Cc1c(NC(=O)CCc2ccc(Cl)cc2)sc2c1CCCC2`, the outcome with Calu-6 [1], with NCI-H727 [4] and in the assay on NCI-H1299 [5] was inactive. The result in assay [2] was Active. In assay [3], the IC50 came to 1200 nM.

Take `COc1ccc(CCC(=O)Nc2sc3c(c2C#N)CCCC3)cc1`: the outcome in the assay with Calu-6 [1], with NCI-H727 [4] and in the assay on NCI-H1299 [5] was inactive. Further, the outcome in assay [2] was Active. Moreover, the IC50 in assay [3] was determined as 410 nM.

For `N#Cc1c(NC(=O)COc2ccccc2)sc2c1CCCC2`, the outcome in the assay on Calu-6 [1], with NCI-H727 [4] and in the assay with NCI-H1299 [5] was inactive. In assay [2], the outcome was Active. For the same compound, the IC50 in assay [3] worked out at 9100 nM.

Take `Cc1cccc(CCC(=O)Nc2sc3c(c2C#N)CCCC3)c1`: the result in the assay on Calu-6 [1], with NCI-H727 [4] and in the assay with NCI-H1299 [5] was inactive. Further, in assay [2], the outcome was Active. Further, in assay [3], the half-inhibitory concentration (IC50) was found to be 750 nM.

For the compound `Cc1ccccc1CCC(=O)Nc1sc2c(c1C#N)CCCC2`, the outcome in the assay with Calu-6 [1], in the assay with NCI-H727 [4] and in the assay on NCI-H1299 [5] was inactive. Also, the result in assay [2] was Active. Further, in assay [3], the IC50 came out at 11000 nM.

As to `N#Cc1c(NC(=O)C2CCCC2)sc2c1CCCC2`, the result with Calu-6 [1], in the assay on NCI-H727 [4] and with NCI-H1299 [5] was inactive. Moreover, the outcome in assay [2] was Active. The concentration for half-maximal inhibition (IC50) in assay [3] was 470 nM.

What is called IC50 is the concentration that gives 50% inhibition.

The record behind these values is ChEMBL document CHEMBL1955783, “Identification and optimization of small molecule antagonists of vasoactive intestinal peptide receptor-1 (VIPR1)” (Bioorg Med Chem Lett, 2012).
